Measurements taken from PMC10543179 (iScience, 2023).
“And” between values parts separate entries of the source, which are not always exact repeats. Equal entries are not always repeated. Where two headings read alike, the source gives them in different places. Marks after values point to notes of the source that are not given here.

Legend:
HeLa cells [1] = test: Lactate transport experiments; type: cell-based, Human; conditions: for Extra- and intracellular lactate levels in the presence of Syro compared with Syro alone: 3.9 μM compound, Syro 10 μM 1 h pre-treatment, 60 and 120 min
In short: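 HeLa cells were seeded at 10^5 cells/mL and left overnight, then treated 60 and 120 min; test compounds were at 3.9 µM, with DMSO as control. Medium was kept for extracellular lactate. Cells were washed, permeabilised 5 min with 0.2 M HCl in PBS, and neutralised with 1 M Tris base. Extracts were mixed 1:1 with Lactate-Glo reagent, and luminescence was read after 1 h against a standard curve. Values were normalised to BCA protein after 2% SDS lysis.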

HeLa = test: MTT cell viability assay; type: cell-based, Human; conditions: 24 h; for IC25 HeLa / IC75 HeLa: mean ± SD; for IC50: Homo sapiens, HeLa, read-out: IC50 HeLa
In short: (§1)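 Cells were seeded at 10^4/well and left overnight, then exposed 24 h to 0.8–100 µmol/L test compound, with DMSO as control. MTT (5 mg/mL) was added for 2 h at 37 °C; formazan was dissolved in DMSO and read at 570 nm. IC25/50/75 came from viability curves, triplicate wells, ≥3 independent experiments, mean ± SD. Media: HeLa and CAL27 DMEM/10% FBS; MCF7 DMEM/F12/10% FBS plus insulin; MCF10A DMEM/F12/5% horse serum plus insulin.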

CAL27 = test: MTT cell viability assay; type: cell-based, Human; conditions: for IC25 CAL27 / IC75 CAL27: 24 h, mean ± SD; for IC50: Homo sapiens, CAL-27, 24 h, read-out: IC50 CAL27
In short: as §1

[2] = tested on: HeLa, MCF7, CAL27 and MCF10A cell lines; test: MTT cell viability assay, summary among cell lines; type: cell-based; conditions: Homo sapiens, 24 h, read-out: IC50 values among different cell lines
In short: as §1

MCF10A = test: MTT cell viability assay; type: cell-based, Human; conditions: 24 h; for IC25 MCF10A / IC75 MCF10A: mean ± SD; for IC50: Homo sapiens, MCF-10A, read-out: IC50 MCF10A
In short: as §1

MCF7 = test: MTT cell viability assay; type: cell-based, Human; conditions: for IC25 MCF7 / IC75 MCF7: 24 h, mean ± SD; for IC50: Homo sapiens, MCF7, 24 h, read-out: IC50 MCF7
In short: as §1

[3] = 13C NMR lactate transport assay; type: biochemical; conditions: 1% mol carrier to lipid, 50 mM NaCl, 0.5 mM MnCl2
In short: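 POPC vesicles loaded with 13C-carboxyl-labelled sodium L-lactate (200 mM NaLac, 20 mM NaH2PO4, pH 7.2), then dialysed against 150 mM Na2SO4, 20 mM NaH2PO4, pH 7.2 to remove unencapsulated lactate. 13C NMR spectra were taken after the NaCl pulse with the test compound, then after MnCl2, which affects only extravesicular lactate signals.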

[4] = ISE chloride efflux assay, Cl−/NO3− exchange; type: biochemical; conditions: read-out: EC50 Cl^−/NO3^−; chloride efflux at 300 s, 0.5 mM POPC, pH 7.2
In short: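 POPC vesicles (200 nm) held 489 mM NaCl, 5 mM NaH2PO4, pH 7.2, and were dialysed into and dispersed in 489 mM NaNO3, 5 mM NaH2PO4, pH 7.2; final lipid 0.5 mM. Test compound in DMSO was added at t = 0, with DMSO as blank. Chloride release was followed by chloride-selective electrode for 300 s, then Triton-X lysis set 100% release. EC50 and Hill coefficient were derived.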

[5] = Solubility in DMSO-d6 when preparing NMR solutions; type: physicochemical; conditions: DMSO-d6, 25 °C, organic solvent or mixture
HeLa cells [6] = test: Combination therapy of 1 and CisPt; type: cell-based, Human
[7] = read-out: EC50 Cl^−/HCO3^−; chloride efflux at 300 s, POPC vesicles; cited from earlier work
[8] = read-out: EC50 Cl^−/NO3^−; chloride efflux at 300 s, POPC vesicles; cited from earlier work
[9] = deprotonated form, calculated; cited from earlier work

Compound | IC50 (HeLa) [µM] | IC50 (MCF7) [µM] | EC50 [4] [µM] | IC25 HeLa (HeLa) [µM] | IC75 HeLa (HeLa) | IC25 CAL27 (CAL27) [µM] | IC75 CAL27 (CAL27) [µM] | IC50 (CAL27) [µM] | IC50 [2] [µM] | IC25 MCF10A (MCF10A) [µM] | IC75 MCF10A (MCF10A) [µM] | IC50 (MCF10A) [µM] | IC25 MCF7 (MCF7) [µM] | IC75 MCF7 (MCF7) [µM] | other results
CCOC(=O)Oc1c(OC)cc(C(=O)O[C@@H]2C[C@@H]3CN4CCc5c([nH]c6cc(OC)ccc56)[C@H]4C[C@@H]3[C@H](C(=O)OC)[C@H]2OC)cc1OC [Syro, Syrosingopine, reference compound] |  |  |  |  |  |  |  |  |  |  |  |  |  |  | Intracellular lactate levels compared to DMSO (HeLa cells [1]; Syro alone 10 μM, 60 and 120 min (p < 0.0001)): significantly higher than DMSO
COc1cc(-c2cn(-c3ccc(C(C)(C)C)cc3)nn2)[nH]c1/C=N/C12CC3CC(CC(C3)C1)C2.Cl [Compound 1, N-((E)-(5-(1-(4-(tert-butyl)phenyl)-1H-1,2,3-triazol-4-yl)-3-methoxy-1H-pyrrol-2-yl)methylene)adamantan-1-aminium chloride] | 3.36 ± 0.19 | 5.58 ± 1.17 | 0.0037 ± 0.0004 | 2.85 ± 0.16 | 3.9 µM and 3.95 ± 0.26 µM | 2.68 ± 0.18 | 4.00 ± 0.50 | 3.27 ± 0.27 | 3.3 to 7.7 | 5.36 ± 1.09 | 11.22 ± 3.94 | 7.66 ± 1.86 | 4.00 ± 1.22 | 7.91 ± 1.42 | solubility [5]: < 50 mM; Effect of combination therapy with CisPt on cell viability (HeLa cells [6]; 1 at IC10, IC25, IC50, IC75 for 24 h, then CisPt 24 h, all doses of 1): higher compared with respective monotherapy of CisPt; Type of interaction with CisPt (Combination Index) (HeLa cells [6]; higher doses of both 1 and CisPt): moderate synergic effect; Type of interaction with CisPt (Combination Index) (HeLa cells [6]; majority of the dose combinations tested): additive effect; Lactate efflux from vesicles seen by 13C NMR after NaCl pulse and MnCl2 [3]: facilitates lactate efflux
COc1cc(-c2cn(-c3ccc(C(C)(C)C)cc3)nn2)[nH]c1/C=N/CCO.Cl [Compound 3, (E)-N-((5-(1-(4-(tert-butyl)phenyl)-1H-1,2,3-triazol-4-yl)-3-methoxy-1H-pyrrol-2-yl)methylene)-2-hydroxyethan-1-aminium chloride] | 13.5 ± 1.05 | 15.8 ± 1.14 | 8.34 ± 0.431 | 11.98 ± 0.40 | 15.29 ± 1.87 µM | 14.62 ± 3.20 | 20.88 ± 4.45 | 17.4 ± 3.31 | 4.6 to 25.4 | 18.11 ± 3.23 | 35.95 ± 4.27 | 25.4 ± 1.61 | 7.22 ± 0.85 | 34.69 ± 3.11 | 

Now from value to compound, other results behind:

IC50 (HeLa) [µM] | IC50 (MCF7) [µM] | EC50 [4] [µM] | Compound | IC25 HeLa (HeLa) [µM] | IC75 HeLa (HeLa) | IC25 CAL27 (CAL27) [µM] | IC75 CAL27 (CAL27) [µM] | IC50 (CAL27) [µM] | IC50 [2] [µM] | IC25 MCF10A (MCF10A) [µM] | IC75 MCF10A (MCF10A) [µM] | IC50 (MCF10A) [µM] | IC25 MCF7 (MCF7) [µM] | IC75 MCF7 (MCF7) [µM] | other results
> 100 | > 100 |  | COc1cc(-c2cn(CCO)nn2)[nH]c1/C=N/CCO.Cl [Compound 4, (E)-2-hydroxy-N-((5-(1-(2-hydroxyethyl)-1H-1,2,3-triazol-4-yl)-3-methoxy-1H-pyrrol-2-yl)methylene)ethan-1-aminium chloride] | >100 | >100 µM | 60.97 ± 5.40 | >100 | 82.1 ± 2.88 | > 82 | 98.64 ± 0.94 | >100 | > 100 | >100 | >100 | Extra- and intracellular lactate levels in the presence of Syro compared with Syro alone (HeLa cells [1]): no significant differences; Lactate efflux from vesicles seen by 13C NMR after NaCl pulse and MnCl2 [3]: no changes
12.5 ± 0.98 | 9.06 ± 2.35 | 0.016 ± 0.001 | COc1cc(-c2cn(-c3ccc(C(C)(C)C)cc3)nn2)[nH]c1/C=N/C1CCCC1.Cl [Compound 2, (E)-N-((5-(1-(4-(tert-butyl)phenyl)-1H-1,2,3-triazol-4-yl)-3-methoxy-1H-pyrrol-2-yl)methylene)cyclopentanaminium chloride] | 11.34 ± 0.38 | 13.77 ± 1.88 µM | 9.25 ± 2.26 | 12.35 ± 2.40 | 10.6 ± 2.06 | 4.6 to 25.4 | 13.62 ± 1.64 | 25.65 ± 3.97 | 18.7 ± 2.55 | 4.04 ± 1.37 | 20.49 ± 3.88 | 
85.6 ± 2.94 | > 100 |  | COc1cc(-c2cn(CCO)nn2)[nH]c1/C=N/C12CC3CC(CC(C3)C1)C2.Cl [Compound 5, N-((E)-(5-(1-(2-Hydroxyethyl)-1H-1,2,3-triazol-4-yl)-3-methoxy-1H-pyrrol-2-yl)methylene)adamantan-1-aminium chloride] | 78.14 ± 3.00 | 93.73 ± 3.71 µM | 86.88 ± 6.79 | >100 | 96 ± 4.79 | > 82 | 94.92 ± 5.23 | >100 | > 100 | >100 | >100 | Extra- and intracellular lactate levels in the presence of Syro compared with Syro alone (HeLa cells [1]): no significant differences
6.31 ± 0.06 | 11.5 ± 1.19 |  | COc1cc(-c2cn(-c3ccc(Cl)cc3)nn2)[nH]c1/C=N/C1CCCCC1.Cl [Compound 6, (E)-N-((5-(1-(4-Chlorophenyl)-1H-1,2,3-triazol-4-yl)-3-methoxy-1H-pyrrol-2-yl)methylene)cyclohexanaminium chloride] | 6.09 ± 0.09 | 6.54 ± 0.02 µM | 6.58 ± 2.98 | 8.44 ± 2.59 | 7.41 ± 2.77 | 4.6 to 25.4 | 3.49 ± 0.22 | 6.12 ± 1.56 | 4.61 ± 0.15 | 9.05 ± 1.13 | 14.53 ± 1.23 | EC50 [7]: 0.13 ± 0.007 µM; EC50 [8]: 0.0326 ± 0.0008 µM; LogP [9]: 4.22 ^c
